# Experimental data taken from publication PMC7845017 (ACS Central Science, 2021).
# What was measured:
# Experiment in all cases: Broth microdilution MIC
# [1] = test system: P. aeruginosa PAO1; type: cell-based, Pseudomonas aeruginosa; settings: P. aeruginosa PAO1, Müller-Hinton medium, 16–20 h at 37 °C; at least two independent duplicates
# How it was run: (§1)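 MIC reported in μg/mL. Each strain was grown in Müller-Hinton medium and incubated for 16–20 h at 37 °C. Every strain was tested in at least two independent duplicates.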
# [2] = test system: E. coli W3110; type: cell-based, Escherichia coli; settings: E. coli W3110, Müller-Hinton medium, 16–20 h at 37 °C; at least two independent duplicates
# How it was run: as §1
# [3] = test system: A. baumannii ATCC 19606; type: cell-based, Acinetobacter baumannii; settings: A. baumannii ATCC 19606, Müller-Hinton medium, 16–20 h at 37 °C; at least two independent duplicates
# How it was run: as §1
# [4] = test system: K. pneumoniae NCTC418; type: cell-based, Klebsiella pneumoniae; settings: K. pneumoniae NCTC418, Müller-Hinton medium, 16–20 h at 37 °C; at least two independent duplicates
# How it was run: as §1
Substance,P. aeruginosa MIC [1] [µg/mL],E. coli MIC [2] [µg/mL],A.baumannii MIC [3] [µg/mL],K. pneumoniae MIC [4] [µg/mL]
KYKKALKKLAKLL [rac-SB1],2,1,2,16
KYKKALKKLAKLL [sr-SB1],>64,32,>64,>64
KYKKALKKLAKLL [sr^3/1-SB1],>64,16,>64,>64
VQWRAIRVRVIR [sr-DJK5],>64,16,>64,>64
"polymyxin B [PMB, reference compound]",0.25,0.25,0.25,0.25

# The next lines start with the values.
P. aeruginosa MIC [1] [µg/mL],E. coli MIC [2] [µg/mL],A.baumannii MIC [3] [µg/mL],K. pneumoniae MIC [4] [µg/mL],Substance
>64,16,8,16,ILPWKWPWWPWRR [sr-Indo]
>64,16,>64,>64,KYKKALKKLAKLL [sr^1/3-SB1]
